Data taken from ChEMBL document CHEMBL3868626, “Discovery of novel multi-target indole-based derivatives as potent and selective inhibitors of chikungunya virus replication” (Bioorg Med Chem, 2017).
Calls of active or inactive are those of the source. No cut-off for these calls is given here.

Legend:
[1] = Cytotoxicity against African green monkey Vero cells assessed as reduction in metabolic activity by MTS/PMS based microscopic analysis; format: toxicity, cell-based; details: chlorocebus sabaeus
Procedure, shortened: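 Uninfected Vero cells exposed to compound dilution series; overall metabolic activity measured by MTS/PMS, with microscopic checks of cell/monolayer morphology. CC50 = concentration reducing metabolic activity by 50%, by logarithmic interpolation.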

[2] = Selectivity index, ratio of CC50 for African green monkey Vero cells to EC50 for Chikungunya virus 899 infected in African green monkey Vero cells; format: toxicity, cell-based; details: read-out: Ratio CC50/EC50
Procedure, shortened: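 Ratio of CC50 in uninfected Vero cells (MTS/PMS) to EC50 for inhibition of CHIKV 899-induced CPE in Vero cells, both from logarithmic interpolation.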

Chikungunya virus [3] = test: Antiviral activity against Chikungunya virus 899 infected in African green monkey Vero cells assessed as inhibition of virus-induced cytopathogenic effect measured 5 days post infection by MTS/PMS based microscopic analysis; format: functional, cell-based; details: Chikungunya virus, 899, Vero, 120 h
Sindbis virus = test: Antiviral activity against Sindbis virus infected in African green monkey Vero A cells assessed as inhibition of virus-induced cytopathogenic effect measured 5 days post infection by MTS/PMS based microscopic analysis; format: functional, cell-based; details: 120 h
[4] = Cytotoxicity against African green monkey BGM cells; format: toxicity, cell-based; details: chlorocebus aethiops
Chikungunya virus [5] = test: Antiviral activity against Chikungunya virus 899 infected in African green monkey Vero A cells assessed as inhibition of viral replication at post entry step by measuring reduction in intracellular viral RNA treated up to 6 hrs post infection measured after 24 hrs by qRT-PCR analysis; format: functional, cell-based
Chikungunya virus [6] = test: Antiviral activity against Chikungunya virus 899 infected in African green monkey Vero A cells assessed as reduction in infectious virus particle production incubated for 48 hrs by end-point titration assay; format: functional, cell-based; details: for EC50: Chikungunya virus, 899, Vero
Semliki Forest virus = test: Antiviral activity against Semliki forest virus infected in African green monkey Vero A cells assessed as inhibition of virus-induced cytopathogenic effect measured 5 days post infection by MTS/PMS based microscopic analysis; format: functional, cell-based; details: 120 h
Chikungunya virus [7] = test: Antiviral activity against Chikungunya virus 899 infected in African green monkey Vero A cells assessed as reduction in viral RNA level incubated for 48 hrs by qRT-PCR analysis; format: functional, cell-based; details: for EC50: Chikungunya virus, 899, Vero
Chikungunya virus [8] = test: Antiviral activity against Chikungunya virus 899 pseudoparticles infected in African green monkey BGM cells assessed as inhibition of pseudoparticles entry after 72 hrs by luciferase reporter gene assay; format: functional, cell-based; details: Chikungunya virus, 899, BGM
Procedure, shortened: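 BGM cells at 2.5 × 10^4/well adhered overnight; serial compound dilutions added, then cells infected with lentiviral pseudoparticles bearing CHIKV glycoproteins and firefly luciferase reporter. After 72 h cells lysed and intracellular luciferase activity measured as entry read-out. Mean ± SD, ≥3 independent experiments.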

Chikungunya virus [9] = test: Antiviral activity against Chikungunya virus assessed as inhibition of virus replication by cell based assay; format: functional
Chikungunya virus [10] = test: Antiviral activity against Chikungunya virus 899 infected in African green monkey Vero A cells assessed as inhibition of viral replication at post entry step by measuring reduction in intracellular viral RNA treated 2 hrs post infection measured after 24 hrs by qRT-PCR analysis; format: functional
Chikungunya virus [11] = test: Antiviral activity against Chikungunya virus 899 infected in African green monkey Vero A cells assessed as inhibition of viral replication by measuring reduction in intracellular viral RNA treated 2 hrs prior to infection measured after 24 hrs by qRT-PCR analysis; format: functional

Compound	CC50 [1]	selectivity ratio [2]	EC50 (Chikungunya virus [3])	also measured
Cn1c(C[S+]([O-])c2ccc(C(F)(F)F)cc2)c(C(=O)OC(C)(C)C)c2cc(O)ccc21 (centres undefined)	24 µM	1.9	13 µM	–
CN(C)Cc1c(O)ccc2c1c(C(=O)OC(C)(C)C)c(C[S+]([O-])c1c(Cl)cccc1Cl)n2C (centres undefined)	9.2 µM	2.2	4.1 µM	–
Cn1c(C[S+]([O-])c2ccccc2C(F)(F)F)c(C(=O)OC(C)(C)C)c2cc(O)ccc21 (centres undefined)	156 µM	22	6.5 µM	EC50 (Sindbis virus): 20 µM; CC50 [4]: 50 µM; inhibition (Chikungunya virus [5]): Active; Activity (Chikungunya virus [6]): Dose-dependent effect; EC50 (Chikungunya virus [6]): 1 µM; EC50 (Semliki Forest virus): 33 µM; Activity (Chikungunya virus [7]): Dose-dependent effect; EC50 (Chikungunya virus [7]): 1 µM; EC50 (Chikungunya virus [8]): 27 µM
CN(C)Cc1c(O)ccc2c1c(C(=O)OC(C)(C)C)c(C[S+]([O-])c1ccccc1C(F)(F)F)n2C (centres undefined)	66 µM	3	22 µM	–
CN(C)Cc1c(O)c(Br)cc2c1c(C(=O)OC(C)(C)C)c(C[S+]([O-])c1ccccc1C(F)(F)F)n2C (centres undefined)	56 µM	4.6	12 µM	–
Cn1c(CSc2c(Cl)cccc2Cl)c(C(=O)OC(C)(C)C)c2cc(O)c(Br)cc21	13 µM	2.3	5.7 µM	–
Cn1c(C[S+]([O-])c2c(Cl)cccc2Cl)c(C(=O)OC(C)(C)C)c2cc(CO)ccc21 (centres undefined)	397 µM	13.2	30 µM	–
CCOC(=O)c1c(CSc2ccccc2)n(C)c2cc(Br)c(O)c(CN(C)C)c12 [UMIFENOVIR]	161 µM	4.6	35 µM	CC50 [4]: > 60 µM; EC50 (Chikungunya virus [9]): < 10 µg/mL; inhibition (INH) (Chikungunya virus [10]): >50%; inhibition (INH) (Chikungunya virus [11]): >50%; EC50 (Chikungunya virus [8]): 4.4 µM
Cn1c(C[S+]([O-])c2ccccc2C(F)(F)F)c(C(=O)OC(C)(C)C)c2cc(CO)ccc21 (centres undefined)	> 468 µM	> 14.6	32 µM	EC50 (Sindbis virus): 96 µM; CC50 [4]: > 60 µM; EC50 (Chikungunya virus [6]): 10 µM; EC50 (Semliki Forest virus): 128 µM; EC50 (Chikungunya virus [7]): 9 µM; EC50 (Chikungunya virus [8]): 36 µM
CN(C)Cc1c(O)c(Br)cc2c1c(C(=O)OC(C)(C)C)c(CSc1c(Cl)cccc1Cl)n2C	17 µM	–	≥ 17 µM	–
Cn1c(CSc2ccccc2C(F)(F)F)c(C(=O)OC(C)(C)C)c2cc(O)c(Br)cc21	26 µM	2.7	9.6 µM	–
Cn1c(C[S+]([O-])c2ccccc2C(F)(F)F)c(C(=O)OC(C)(C)C)c2cc(O)c(Br)cc21 (centres undefined)	26 µM	2.7	9.6 µM	–
Cn1c(C[S+]([O-])c2ccc(Cl)cc2)c(C(=O)OC(C)(C)C)c2cc(O)ccc21 (centres undefined)	93 µM	11	8.2 µM	–
Cn1c(CSc2ccc(Cl)cc2)c(C(=O)OC(C)(C)C)c2cc(O)ccc21	15 µM	3.2	4.8 µM	–
Cn1c(CSc2ccc(F)cc2)c(C(=O)OC(C)(C)C)c2cc(O)ccc21	11 µM	3.2	4.5 µM	–
Cn1c(CSc2ccccc2C(F)(F)F)c(C(=O)OC(C)(C)C)c2cc(O)ccc21	19 µM	4.1	3.4 µM	–
Cn1c(CSc2ccc(C(F)(F)F)cc2)c(C(=O)OC(C)(C)C)c2cc(O)ccc21	11 µM	3.1	3.6 µM	–
Cn1c(C[S+]([O-])c2ccc(F)cc2)c(C(=O)OC(C)(C)C)c2cc(O)ccc21 (centres undefined)	> 100 µM	> 5.7	17 µM	–
Cn1c(C[S+]([O-])c2c(Cl)cccc2Cl)c(C(=O)OC(C)(C)C)c2cc(O)ccc21 (centres undefined)	151 µM	7.6	20 µM	–
Cn1c(CSc2c(Cl)cccc2Cl)c(C(=O)OC(C)(C)C)c2cc(O)ccc21	7.8 µM	2.7	2.9 µM	–
